Results taken from ChEMBL document CHEMBL3414472, “Synthesis, SAR, and series evolution of novel oxadiazole-containing 5-lipoxygenase activating protein inhibitors: discovery of 2-[4-(3-{(r)-1-[4-(2-amino-pyrimidin-5-yl)-phenyl]-1-cyclopropyl-ethyl}-[1,2,4]oxadiazol-5-yl)-pyrazol-1-yl]-N,N-dimethyl-acetamide (BI 665915)” (J Med Chem, 2015).
pIC50: −log10 of the molar value.

Assays:
Rattus norvegicus = test: Clearance in rat at 1 mg/kg, iv and 10 mg/kg, po relative to hepatic blood flow; format: ADME, organism-based, Liver; conditions: in vivo
In short: (§1)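 iv 1 mg/kg in 70 % PEG; po 10 mg/kg as suspension in 0.5 % methyl cellulose/0.015 % Tween. Blood sampled at 11 timepoints (0, 5, 15, 30 min, 1, 2, 4, 6, 8, 12, 24 h) per dose; mean of n = 3. Clearance expressed as percent of hepatic blood flow.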

[1] = Plasma concentration in C57BL/6 mouse at 10 mg/kg, po after 2 hrs; format: ADME, organism-based; design: dose 10 mg/kg, route oral
hERG (KCNH2) = hERG (KCNH2) (Homo sapiens, UniProt Q12809); test: Inhibition of human ERG expressed in HEK293 cells assessed as change in tail current at 11 uM by manual patch clamp assay relative to control; format: cell-based; conditions: HEK293 cells that express hERG
Chain of hERG (KCNH2) (Q12809 whole entry, the tested form may be a part): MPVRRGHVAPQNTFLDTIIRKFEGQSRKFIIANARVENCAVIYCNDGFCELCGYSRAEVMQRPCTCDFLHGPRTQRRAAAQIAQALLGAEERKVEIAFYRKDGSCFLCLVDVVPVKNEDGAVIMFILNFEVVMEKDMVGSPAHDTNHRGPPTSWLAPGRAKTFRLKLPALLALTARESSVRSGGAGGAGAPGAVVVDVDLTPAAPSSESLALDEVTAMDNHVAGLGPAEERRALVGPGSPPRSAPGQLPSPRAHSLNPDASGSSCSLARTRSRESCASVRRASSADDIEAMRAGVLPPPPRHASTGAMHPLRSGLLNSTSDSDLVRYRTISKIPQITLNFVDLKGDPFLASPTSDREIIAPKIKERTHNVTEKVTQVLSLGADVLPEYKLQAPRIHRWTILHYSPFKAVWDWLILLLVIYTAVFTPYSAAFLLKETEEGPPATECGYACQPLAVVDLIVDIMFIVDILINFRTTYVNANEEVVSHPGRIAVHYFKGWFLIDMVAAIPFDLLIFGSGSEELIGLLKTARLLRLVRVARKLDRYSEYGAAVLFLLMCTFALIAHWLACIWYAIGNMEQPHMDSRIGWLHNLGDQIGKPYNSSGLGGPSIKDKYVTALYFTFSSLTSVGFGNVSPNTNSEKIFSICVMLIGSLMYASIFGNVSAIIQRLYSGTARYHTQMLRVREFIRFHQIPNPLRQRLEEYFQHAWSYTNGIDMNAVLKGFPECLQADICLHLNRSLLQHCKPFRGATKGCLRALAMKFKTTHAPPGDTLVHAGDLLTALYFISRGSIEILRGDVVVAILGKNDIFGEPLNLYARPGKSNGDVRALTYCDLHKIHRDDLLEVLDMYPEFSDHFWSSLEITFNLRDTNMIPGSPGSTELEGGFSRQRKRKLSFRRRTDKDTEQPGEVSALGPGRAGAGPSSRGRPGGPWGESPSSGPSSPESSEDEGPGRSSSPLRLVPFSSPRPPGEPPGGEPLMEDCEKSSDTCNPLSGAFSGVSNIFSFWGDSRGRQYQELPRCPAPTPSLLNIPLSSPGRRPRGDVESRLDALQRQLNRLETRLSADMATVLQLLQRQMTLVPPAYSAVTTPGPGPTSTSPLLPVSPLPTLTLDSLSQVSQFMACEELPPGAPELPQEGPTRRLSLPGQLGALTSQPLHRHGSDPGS
In short: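 Whole-cell manual patch clamp on HEK293 cells stably expressing human ERG, at room temperature (20-22 °C) in a perfusion chamber. Change in hERG tail current amplitude during the hyperpolarizing step measured with escalating compound concentrations.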

[2] = molecular target: T1, Cytosolic phospholipase A2 (Homo sapiens) (UniProt P47712); test: Inhibition of phospholipase A2 (unknown origin) at 10 uM relative to control
T1 sequence (whole entry): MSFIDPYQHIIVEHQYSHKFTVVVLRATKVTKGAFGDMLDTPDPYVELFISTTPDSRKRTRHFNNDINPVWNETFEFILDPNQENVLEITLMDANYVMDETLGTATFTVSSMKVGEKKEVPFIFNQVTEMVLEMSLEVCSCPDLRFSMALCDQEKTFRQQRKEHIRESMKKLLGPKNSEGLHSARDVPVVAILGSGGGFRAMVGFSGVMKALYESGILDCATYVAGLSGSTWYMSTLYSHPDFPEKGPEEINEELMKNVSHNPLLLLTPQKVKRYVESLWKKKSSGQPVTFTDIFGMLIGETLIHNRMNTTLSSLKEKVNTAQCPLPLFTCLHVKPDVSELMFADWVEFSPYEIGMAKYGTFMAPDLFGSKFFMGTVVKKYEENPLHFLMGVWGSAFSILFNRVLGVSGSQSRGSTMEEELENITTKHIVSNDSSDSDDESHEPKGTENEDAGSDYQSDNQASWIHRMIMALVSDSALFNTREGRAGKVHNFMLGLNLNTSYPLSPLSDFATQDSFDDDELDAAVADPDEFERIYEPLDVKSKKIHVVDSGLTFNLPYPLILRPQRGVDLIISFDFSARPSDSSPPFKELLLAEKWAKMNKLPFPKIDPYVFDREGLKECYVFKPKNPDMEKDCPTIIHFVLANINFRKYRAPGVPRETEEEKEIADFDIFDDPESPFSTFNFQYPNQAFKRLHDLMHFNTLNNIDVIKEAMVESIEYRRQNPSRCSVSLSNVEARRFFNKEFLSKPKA

Mus musculus = test: In vivo inhibition of FLAP in C57BL/6 mouse assessed as LTB4 production in calcimycin-stimulated whole blood at 10 mg/kg, po after 2 hrs by ELISA (reference value: 100 +/- 13.3%); format: functional; design: scale not given: the % may be the effect or the level left
Hepatocyte = test: Unbound clearance in human hepatocytes at 1 uM measured over 6 hrs by LC/MS analysis relative to hepatic blood flow; format: ADME, cell-based, Liver
In short: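 Cryopreserved human hepatocytes (1 million cells/mL) with 1 µM compound at 37 °C for 6 h; compound remaining measured by LC/MS over a duplicate 6-timepoint (0 to 6 h) curve. Clearance derived from the ln(% remaining) vs time slope and corrected by the human plasma unbound fraction; expressed as percent of hepatic blood flow.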

[3] = Mean residence time in cynomolgus monkey at 1 mg/kg, iv; format: ADME, organism-based, Macaca fascicularis; design: dose 1 mg/kg, route intravenous; conditions: in vivo; in short: as §1
[4] = Volume of distribution at steady state in rat at 1 mg/kg, iv and 10 mg/kg, po; format: ADME, organism-based; conditions: in vivo, read-out: Vdss; in short: as §1
[5] = Permeability across apical to basolateral side in human Caco2 cells measured up to 2 hrs by LC/MS/MS analysis; format: ADME, cell-based; conditions: Caco-2, read-out: permeability
In short: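 Caco-2 cells seeded at 1-2 x 10^5 cells/cm2 on 0.4 µm PET filter inserts, cultured 10 to 25 days. Compound in HTP-4 buffer applied to apical donor side; donor sampled at start and end, receiver sampled over up to 2 h; quantified by LC/MS/MS. Duplicate 6-timepoint (0 to 2 h).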

[6] = Oral bioavailability in cynomolgus monkey at 10 mg/kg; format: ADME, organism-based, Macaca fascicularis; conditions: in vivo; in short: as §1
[7] = Clearance in human hepatocytes at 1 uM measured over 6 hrs by LC/MS analysis relative to hepatic blood flow; format: ADME, cell-based, Liver, Hepatocyte; conditions: read-out: CLH
In short: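 Cryopreserved human hepatocytes (1 million cells/mL) incubated with compound (1 µM) at 37 °C; compound remaining measured by LC/MS over duplicate 6-timepoint curves (0 to 6 h). The slope is taken from ln % remaining versus time. Clearance is expressed as percent of hepatic blood flow.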

[8] = Volume of distribution at steady state in dog at 1 mg/kg, iv and 10 mg/kg, po; format: ADME, organism-based, Canis lupus familiaris; conditions: in vivo, read-out: Vdss; in short: as §1
Cytochrome P450 2D6 = Cytochrome P450 2D6 (Homo sapiens, UniProt P10635); test: Inhibition of CYP2D6 in human liver microsomes using dextromethorphan as substrate preincubated for 10 mins followed by NADPH addition measured after 6 mins; format: ADME
Chain of Cytochrome P450 2D6 (P10635 whole entry): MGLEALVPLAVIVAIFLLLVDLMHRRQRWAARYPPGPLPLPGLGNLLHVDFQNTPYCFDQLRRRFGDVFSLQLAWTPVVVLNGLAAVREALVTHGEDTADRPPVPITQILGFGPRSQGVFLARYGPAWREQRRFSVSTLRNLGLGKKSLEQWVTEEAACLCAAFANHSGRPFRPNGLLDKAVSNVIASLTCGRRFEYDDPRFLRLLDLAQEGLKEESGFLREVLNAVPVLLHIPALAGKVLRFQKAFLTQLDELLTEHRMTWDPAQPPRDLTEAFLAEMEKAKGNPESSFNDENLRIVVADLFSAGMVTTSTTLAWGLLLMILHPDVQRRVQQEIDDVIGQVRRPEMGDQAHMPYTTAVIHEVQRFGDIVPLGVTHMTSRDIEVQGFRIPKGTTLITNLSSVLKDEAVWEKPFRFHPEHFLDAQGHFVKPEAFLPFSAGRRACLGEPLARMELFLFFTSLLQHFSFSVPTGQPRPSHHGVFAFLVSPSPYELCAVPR
In short: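 Human liver microsomes (0.05 mg/mL protein) with cocktail substrates: 4 µM diclofenac (2C9), 3 µM dextromethorphan (2D6), 2.5 µM midazolam (3A4). Compound in 0.1 M potassium phosphate pH 7.4 preincubated 10 min at 37 °C; NADPH added, reaction 6 min at 37 °C.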

Cytochrome P450 3A4 = Cytochrome P450 3A4 (Homo sapiens, UniProt P08684); test: Time-dependent inhibition of CYP3A4 in human liver microsomes using midazolam as substrate up to 100 uM by LC/MS/MS analysis; format: ADME
Chain of Cytochrome P450 3A4 (P08684 whole entry): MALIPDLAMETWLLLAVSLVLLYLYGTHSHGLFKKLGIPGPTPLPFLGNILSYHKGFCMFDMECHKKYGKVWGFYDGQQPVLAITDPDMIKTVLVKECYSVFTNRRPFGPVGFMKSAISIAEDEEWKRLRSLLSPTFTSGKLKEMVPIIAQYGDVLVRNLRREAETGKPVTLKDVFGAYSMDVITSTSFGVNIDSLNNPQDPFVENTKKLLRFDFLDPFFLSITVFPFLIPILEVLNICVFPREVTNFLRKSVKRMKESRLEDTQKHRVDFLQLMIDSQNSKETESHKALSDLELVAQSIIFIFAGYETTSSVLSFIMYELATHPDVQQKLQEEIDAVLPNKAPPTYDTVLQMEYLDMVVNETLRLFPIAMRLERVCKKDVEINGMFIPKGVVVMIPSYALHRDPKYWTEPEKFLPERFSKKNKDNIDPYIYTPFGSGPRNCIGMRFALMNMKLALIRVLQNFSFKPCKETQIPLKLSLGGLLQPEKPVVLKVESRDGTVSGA
In short: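 Primary incubation: 0.1 mg/ml human liver microsomes, 100 mM phosphate pH 7.4, 1 mM NADPH, 37 °C, compound 0 to 100 µM (7 concentrations). Aliquots taken at 0, 1, 3, 5, 15, 30 min into secondary incubation with 15 µM midazolam and 1 mM NADPH, quenched after 8 min; 1'-hydroxymidazolam measured by LC/MS/MS against a d4 internal standard.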

[9] = molecular target: T2, Arachidonate 5-lipoxygenase-activating protein (Homo sapiens, UniProt P20292); test: Displacement of [125I]-L-691831 from human FLAP expressed in insect SF9 cell membranes after 2 hrs by Topcount analysis
T2 sequence (P20292 whole entry): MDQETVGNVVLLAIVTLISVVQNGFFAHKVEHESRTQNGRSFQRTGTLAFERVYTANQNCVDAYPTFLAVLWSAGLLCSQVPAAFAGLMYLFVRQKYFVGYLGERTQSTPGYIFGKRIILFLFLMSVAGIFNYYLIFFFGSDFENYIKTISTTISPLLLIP

[10] = Plasma concentration in C57BL/6 mouse at 3 mg/kg, po after 2 hrs; format: ADME, organism-based; design: dose 3 mg/kg, route oral

CN(C)C(=O)Cn1cc(-c2nc([C@@](C)(c3ccc(-c4cnc(N)nc4)cc3)C3CC3)no2)cn1 [BI 665915]
CL (Rattus norvegicus): 7%
concentration at 2 h [1]: 14.8 µM
inhibition at 11 µM (hERG (KCNH2)): 11%
inhibition [2]: < 50%
Activity (Mus musculus): 35.2%
CL free (Hepatocyte): 8.7%
MRT [3]: 4.8 h
Vd [4]: 0.9 L/kg
Papp A→B at 2 h [5]: 34 ×10⁻⁶ cm/s
bioavailability [6]: 45%
hepatic extraction ratio at 6 h, 1 µM [7]: 0.41
Vd [8]: 1.2 L/kg
pIC50 (Cytochrome P450 2D6): < 4.52
TDI (Cytochrome P450 3A4): Not Active
pIC50 [9]: 8.77
concentration at 2 h [10]: 3.7 µM
